Experiments:
Mus musculus [1] = test: In vivo inhibition of mRNA splicing of human SMN2 exon 7 in FVB.Cg-Tg(SMN2 delta 7 exon)4299Ahmb Tg(SMN2)89Ahmb Smn1tm1Msd/J mouse assessed as median survival time at 0.1 mg/kg/day, ip administered on postnatal day 3 to day 23 (reference value: 14 days); assay type: functional
Mus musculus [2] = test: In vivo inhibition of mRNA splicing of human SMN2 exon 7 in FVB.Cg-Tg(SMN2 delta 7 exon)4299Ahmb Tg(SMN2)89Ahmb Smn1tm1Msd/J mouse assessed as increase in SMN protein level in quadriceps at 1 mg/kg, ip qd administered on postnatal day 3 to day 9 by HTRF assay relative to control; assay type: functional; set-up: scale not given: the % may be the effect or the level left
Summary of the method: (§1)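 Homozygous Δ7 SMA mice were dosed IP once daily from PND3 to PND9 with compound or vehicle (100% DMSO solution, 2.5 mL/kg). Brain, spinal cord and quadriceps were homogenized in RIPA buffer with protease inhibitors. SMN was read by HTRF (anti-SMN d2 and Kryptate antibodies, overnight rt, 665/620 nm) and normalized to BCA total protein. Values are % change versus vehicle ±SD; 5-11 mice per group.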

Mus musculus [3] = test: In vivo inhibition of mRNA splicing of human SMN2 exon 7 in FVB.Cg-Tg(SMN2 delta 7 exon)4299Ahmb Tg(SMN2)89Ahmb Smn1tm1Msd/J mouse assessed as increase in SMN protein level in brain at 3 mg/kg, ip qd administered on postnatal day 3 to day 9 by HTRF assay relative to control; assay type: functional; set-up: scale not given: the % may be the effect or the level left; summary of the method: as §1
Mus musculus [4] = test: In vivo inhibition of mRNA splicing of human SMN2 exon 7 in FVB.Cg-Tg(SMN2 delta 7 exon)4299Ahmb Tg(SMN2)89Ahmb Smn1tm1Msd/J mouse assessed as increase in SMN protein level in spinal cord at 1 mg/kg, ip qd administered on postnatal day 3 to day 9 by HTRF assay relative to control; assay type: functional; set-up: scale not given: the % may be the effect or the level left; summary of the method: as §1
Mus musculus [5] = test: In vivo inhibition of mRNA splicing of human SMN2 exon 7 in FVB.Cg-Tg(SMN2 delta 7 exon)4299Ahmb Tg(SMN2)89Ahmb Smn1tm1Msd/J mouse assessed as increase in SMN protein level in quadriceps at 3 mg/kg, ip qd administered on postnatal day 3 to day 9 by HTRF assay relative to control; assay type: functional; set-up: scale not given: the % may be the effect or the level left; summary of the method: as §1
Mus musculus [6] = test: In vivo inhibition of mRNA splicing of human SMN2 exon 7 in FVB.Cg-Tg(SMN2 delta 7 exon)4299Ahmb Tg(SMN2)89Ahmb Smn1tm1Msd/J mouse assessed as median survival time at 0.6 mg/kg/day, po bid administered on postnatal day 24 (reference value: 14 days); assay type: functional
Mus musculus [7] = test: In vivo inhibition of mRNA splicing of human SMN2 exon 7 in FVB.Cg-Tg(SMN2 delta 7 exon)4299Ahmb Tg(SMN2)89Ahmb Smn1tm1Msd/J mouse assessed as increase in SMN protein level in spinal cord at 3 mg/kg, ip qd administered on postnatal day 3 to day 9 by HTRF assay relative to control; assay type: functional; set-up: scale not given: the % may be the effect or the level left; summary of the method: as §1
Mus musculus [8] = test: In vivo inhibition of mRNA splicing of human SMN2 exon 7 in FVB.Cg-Tg(SMN2 delta 7 exon)4299Ahmb Tg(SMN2)89Ahmb Smn1tm1Msd/J mouse assessed as increase in SMN protein level in brain at 1 mg/kg, ip qd administered on postnatal day 3 to day 9 by HTRF assay relative to control; assay type: functional; set-up: scale not given: the % may be the effect or the level left; summary of the method: as §1
Mus musculus [9] = test: In vivo inhibition of mRNA splicing of human SMN2 exon 7 in FVB.Cg-Tg(SMN2 delta 7 exon)4299Ahmb Tg(SMN2)89Ahmb Smn1tm1Msd/J mouse assessed as increase in SMN protein level in brain at 0.03 mg/kg, ip qd administered on postnatal day 3 to day 9 by HTRF assay relative to control; assay type: functional; set-up: scale not given: the % may be the effect or the level left; summary of the method: as §1
Mus musculus [10] = test: In vivo inhibition of mRNA splicing of human SMN2 exon 7 in FVB.Cg-Tg(SMN2 delta 7 exon)4299Ahmb Tg(SMN2)89Ahmb Smn1tm1Msd/J mouse assessed as increase in SMN protein level in quadriceps at 0.03 mg/kg, ip qd administered on postnatal day 3 to day 9 by HTRF assay relative to control; assay type: functional; set-up: scale not given: the % may be the effect or the level left; summary of the method: as §1
Homo sapiens [11] = species: Homo sapiens; test: Inhibition of mRNA splicing of SMN2 exon 7 in GM03813 fibroblasts derived from SMA patient assessed as compound concentration required to increase SMN protein level by 1.5 times after 24 hrs by HTRF assay
Mus musculus [12] = test: In vivo inhibition of mRNA splicing of human SMN2 exon 7 in FVB.Cg-Tg(SMN2 delta 7 exon)4299Ahmb Tg(SMN2)89Ahmb Smn1tm1Msd/J mouse assessed as median survival time at 1 mg/kg/day, ip administered on postnatal day 3 to day 23 (reference value: 14 days); assay type: functional
Mus musculus [13] = test: In vivo inhibition of mRNA splicing of human SMN2 exon 7 in FVB.Cg-Tg(SMN2 delta 7 exon)4299Ahmb Tg(SMN2)89Ahmb Smn1tm1Msd/J mouse assessed as increase in SMN protein level in spinal cord at 0.03 mg/kg, ip qd administered on postnatal day 3 to day 9 by HTRF assay relative to control; assay type: functional; set-up: scale not given: the % may be the effect or the level left; summary of the method: as §1
Mus musculus [14] = test: In vivo inhibition of mRNA splicing of human SMN2 exon 7 in FVB.Cg-Tg(SMN2 delta 7 exon)4299Ahmb Tg(SMN2)89Ahmb Smn1tm1Msd/J mouse assessed as median survival time at 6 mg/kg/day, po bid administered on postnatal day 24 (reference value: 14 days); assay type: functional
Mus musculus [15] = test: In vivo inhibition of mRNA splicing of human SMN2 exon 7 in FVB.Cg-Tg(SMN2 delta 7 exon)4299Ahmb Tg(SMN2)89Ahmb Smn1tm1Msd/J mouse assessed as median survival time at 3 mg/kg/day, ip administered on postnatal day 3 to day 23 (reference value: 14 days); assay type: functional
Mus musculus [16] = test: In vivo inhibition of mRNA splicing of human SMN2 exon 7 in FVB.Cg-Tg(SMN2 delta 7 exon)4299Ahmb Tg(SMN2)89Ahmb Smn1tm1Msd/J mouse assessed as median survival time at 20 mg/kg/day, po bid administered on postnatal day 24 (reference value: 14 days); assay type: functional
Homo sapiens [17] = species: Homo sapiens; test: Inhibition of mRNA splicing of human SMN2 exon 7 transfected in HEK293H cells assessed as compound concentration required to increase full-length SMN2 mRNA level by 1.5 times after 24 hrs by RT-qPCR analysis relative to GAPDH; assay type: cell-based
Summary of the method: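 HEK293H cells stably carrying the SMN2 minigene (exon 6 to 5' exon 8 fused to firefly luciferase) were plated and held for 6 h, then treated 24 h in duplicate at varying concentrations (0.5% DMSO). Full-length minigene mRNA and GAPDH were quantified by TaqMan RT-qPCR using actual PCR efficiencies. Results were normalized to GAPDH and DMSO and expressed as fold change versus DMSO.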

SMILES: Cc1cn2cc(-c3cc4ccc(N5CCN(C)CC5)cc4c(=O)o3)nc2c(C)n1
- MST (Mus musculus [1]): >100 days
- Activity (Mus musculus [2]): 343%
- Activity (Mus musculus [3]): 395%
- Activity (Mus musculus [4]): 203%
- Activity (Mus musculus [5]): 517%
- MST (Mus musculus [6]): >100 days
- Activity (Mus musculus [7]): 284%
- Activity (Mus musculus [8]): 345%

SMILES: CCN1CCN(c2ccc3cc(-c4cn5cc(C)nc(C)c5n4)c(=O)oc3c2)C[C@@H]1C
- MST (Mus musculus [1]): 34 days
- Activity (Mus musculus [9]): -10%
- Activity (Mus musculus [10]): -3%
- MST (Mus musculus [6]): 34 days
- EC1.5 (Homo sapiens [11]): 44 nM
- MST (Mus musculus [12]): >150 days
- Activity (Mus musculus [13]): 7%
- MST (Mus musculus [14]): >150 days

SMILES: Cc1cn2nc(-c3cc(=O)n4cc(N5CCN(C)CC5)ccc4n3)cc2c(C)n1
- Activity (Mus musculus [2]): 129%
- Activity (Mus musculus [3]): 230%
- Activity (Mus musculus [4]): 123%
- Activity (Mus musculus [5]): 218%
- Activity (Mus musculus [7]): 189%
- Activity (Mus musculus [8]): 149%
- EC1.5 (Homo sapiens [11]): 160 nM
- MST (Mus musculus [12]): 45 days
- MST (Mus musculus [15]): >190 days
- MST (Mus musculus [16]): >190 days
- MST (Mus musculus [14]): 45 days
- EC1.5 (Homo sapiens [17]): 35 nM
